Data reported in ChEMBL document CHEMBL4706682, “Development of Novel Mitochondrial Pyruvate Carrier Inhibitors to Treat Hair Loss” (J Med Chem, 2021).
Activity calls are given as the source filed them. Unless noted, no cut-off for these calls is given here.

System: MCF-10A
Test: (§1) Inhibition of MPC in human MCF-10A cells assessed as reduction in oxygen consumption rate using pyruvate and malate and ADP
Assay type: cell-based
Settings: not given
Outline: (§2)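 A Seahorse XF Analyzer measured the respiration of permeabilized MCF10A cells, with 5 mM pyruvate and 0.5 mM malate as substrates plus ADP (state 3). Cells received half-log doses from 3 nM to 10 µM. OCR (fmol O2 per cell per min) was measured in duplicate and normalized to cell number. IC50 was fitted from the dose-response.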

Compound	inhibition
N#C/C(=C\c1cn(Cc2cc(C(F)(F)F)cc(C(F)(F)F)c2)c2ncccc12)C(=O)O	Active

System: not listed separately
Test: as §1
Assay type: cell-based
Settings: not given
Outline: as §2

Compound	IC50 [nM]
N#C/C(=C\c1cn(Cc2cc(C(F)(F)F)cc(C(F)(F)F)c2)c2ccccc12)C(=O)O	16.6
N#C/C(=C\c1cn(Cc2cc(C(F)(F)F)cc(C(F)(F)F)c2)c2ncccc12)C(=O)O	42.8

System: MCF-10A
Test: Toxicity in human MCF-10A cells assessed as reduction in cell viability incubated for 24 to 30 hrs
Assay type: cell-based
Settings: time 24-30 hrs

Compound	Activity
N#C/C(=C\c1cn(Cc2cc(C(F)(F)F)cc(C(F)(F)F)c2)c2ccccc12)C(N)=O	Toxic
N#C/C(=C\c1cn(Cc2cc(C(F)(F)F)cc(C(F)(F)F)c2)c2ccccc12)C(=O)N1CCOCC1	Toxic

System: Mus musculus
Test: Stimulation of hair growth in C57BL/6J mouse shaved at postnatal day 50 during telogen-phase of hair cycle at 20 uM dosed topically to shaved back skin every other day for 2 weeks
Assay type: functional, organism-based
Settings: not given
Outline: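 Wild-type C57BL/6J mice were shaved at postnatal day 50. They were treated topically every other day with about 300 µl of compound at 20 µM, suspended in Transderma Plo Ultramax gel, for up to 3 weeks; vehicle served as control. Pigmentation and hair growth (anagen entry) were photographed weekly. Mice were housed under defined pathogen-free conditions.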

Compound	Activity
N#C/C(=C\c1cn(Cc2cc(C(F)(F)F)cc(C(F)(F)F)c2)c2ccccc12)C(=O)O	Active
N#C/C(=C\c1cn(Cc2cc(C(F)(F)F)cc(C(F)(F)F)c2)c2cccc(Cl)c12)C(=O)O	Active
N#C/C(=C\c1cn(-c2ccccc2)c2cccc(Cl)c12)C(=O)O	Active
N#C/C(=C\c1cn(Cc2cc(C(F)(F)F)cc(C(F)(F)F)c2)c2cccc(Br)c12)C(=O)O	Active
N#C/C(=C\c1cn(Cc2cc(C(F)(F)F)cc(C(F)(F)F)c2)c2cccc(F)c12)C(=O)O	Active

System: MCF-10A
Test: Inhibition of MPC in human MCF-10A cells assessed as increase in cellular lactate production incubated for 24 to 30 hrs
Assay type: cell-based
Settings: time 24-30 hrs
Outline: (§3)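 MCF10A cells were seeded in triplicate and treated the next day with analogue or an equal volume of DMSO for 24-30 h. Lactate in the culture medium was measured on a BioProfile Basic Analyzer. It was normalized to cell number and run time to give a rate (nmol lactate per million cells per hour), relative to DMSO. Statistics were one-way ANOVA with Dunnett's post-test against DMSO.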

Compound	inhibition
N#C/C(=C\c1cn(-c2ccccc2)c2ccccc12)C(=O)O	Dose-dependent effect

System: MCF-10A
Test: Inhibition of MPC in human MCF-10A cells assessed as increase in cellular lactate production at 10 uM incubated for 24 to 30 hrs
Assay type: cell-based
Settings: time 24-30 hrs
Outline: as §3

Compound	inhibition
N#CC(Cc1cn(-c2ccccc2)c2ccccc12)C(=O)O (stereo unspecified)	inactive
N#C/C(=C\c1cn(Cc2cc(C(F)(F)F)cc(C(F)(F)F)c2)c2cccc(C#N)c12)C(=O)O	Active
N#C/C(=C\c1cn(Cc2cc(C(F)(F)F)cc(C(F)(F)F)c2)c2ccccc12)C(=O)O	Active
N#C/C(=C\c1cn(Cc2cc(C(F)(F)F)cc(C(F)(F)F)c2)c2ccccc12)C(N)=O	Active
N#C/C(=C\c1cn(Cc2cc(C(F)(F)F)cc(C(F)(F)F)c2)c2cnccc12)C(=O)O	Active
CCOC(=O)/C(C#N)=C/c1c[nH]c2ccccc12	inactive
CCOP(=O)(OCC)/C(C#N)=C/c1cn(Cc2cc(C(F)(F)F)cc(C(F)(F)F)c2)c2ncccc12	Active
N#C/C(=C\c1cn(Cc2ccc(F)cc2)c2ccccc12)C(=O)O	Active
COc1ccccc1-n1cc(/C=C(\C#N)C(=O)O)c2ccccc21	Active
N#C/C(=C\c1cn(Cc2cc(C(F)(F)F)cc(C(F)(F)F)c2)c2c(Cl)cccc12)C(=O)O	inactive
N#C/C(=C\c1cn(Cc2cc(C(F)(F)F)cc(C(F)(F)F)c2)c2ccc(Cl)cc12)C(=O)O	inactive
CCOC(=O)/C(C#N)=C/c1cn(Cc2cc(C(F)(F)F)cc(C(F)(F)F)c2)c2cccc(Br)c12	Active
N#C/C(=C\c1ccc(F)c(C(F)(F)F)c1)C(=O)O	inactive
N#C/C(=C\c1cc(C(F)(F)F)cc(C(F)(F)F)c1)C(=O)O	inactive
N#C/C(=C\c1cn(Cc2cc(C(F)(F)F)cc(C(F)(F)F)c2)c2cccc(Cl)c12)C(=O)O	Active
N#C/C(=C\c1cn(Cc2cc(C(F)(F)F)cc(C(F)(F)F)c2)c2cccnc12)C(=O)O	Active
CCOC(=O)/C(C#N)=C/c1cn(Cc2cc(C(F)(F)F)cc(C(F)(F)F)c2)c2cccc(F)c12	Active
N#C/C(=C\c1cn(Cc2cc(C(F)(F)F)cc(C(F)(F)F)c2)c2ccccc12)P(=O)(O)O	inactive
CCOC(=O)/C(C#N)=C/c1cn(Cc2cc(F)cc(F)c2)c2ccccc12	Active
N#C/C(=C\c1cn(Cc2ccc(F)c(F)c2)c2ccccc12)C(=O)O	Active
N#C/C(=C\c1c[nH]c2ccccc12)C(=O)O	inactive
N#C/C(=C\c1cn(-c2ccccc2)c2ccccc12)C(=O)O	Active

Compound	inhibition
CCOP(=O)(OCC)/C(C#N)=C/c1cn(Cc2cc(C(F)(F)F)cc(C(F)(F)F)c2)c2ccccc12	Active
COc1cccc2c1c(/C=C(\C#N)C(=O)O)cn2Cc1cc(C(F)(F)F)cc(C(F)(F)F)c1	Active
N#C/C(=C\c1ccc(O)cc1)C(=O)O	inactive
N#C/C(=C\c1cn(Cc2ccccc2)c2ccccc12)C(=O)O	Active
COc1ccc(-n2cc(/C=C(\C#N)C(=O)O)c3ccccc32)cc1	Active
N#C/C(=C\c1cn(Cc2cc(C(F)(F)F)cc(C(F)(F)F)c2)c2c(OCc3ccccc3)cccc12)C(=O)O	Active
N#C/C(=C\c1cn(Cc2cc(C(F)(F)F)cc(C(F)(F)F)c2)c2cc(OCc3ccccc3)ccc12)C(=O)O	inactive
CCOC(=O)/C(C#N)=C/c1cn(Cc2ccc(F)c(F)c2)c2ccccc12	Active
N#C/C(=C\c1cn(Cc2ccc(F)c(F)c2)c2cc(F)ccc12)C(=O)O	Active
N#C/C(=C\c1cn(Cc2cc(C(F)(F)F)cc(C(F)(F)F)c2)c2cc(Cl)ccc12)C(=O)O	inactive
N#C/C(=C\c1cn(Cc2ccc(F)c(F)c2)c2ccc(F)cc12)C(=O)O	Active
N#C/C(=C\c1cn(Cc2cc(C(F)(F)F)cc(C(F)(F)F)c2)c2ccccc12)C(=O)N1CCOCC1	Active
N#C/C(=C\c1cn(Cc2cc(C(F)(F)F)cc(C(F)(F)F)c2)c2cccc(OCc3ccccc3)c12)C(=O)O	inactive
N#C/C(=C\c1cn(Cc2cc(C(F)(F)F)cc(C(F)(F)F)c2)c2nccc(Cl)c12)C(=O)O	Active
CCOC(=O)/C(C#N)=C/c1cn(Cc2cc(C(F)(F)F)cc(C(F)(F)F)c2)c2ccccc12	Active
N#C/C(=C\c1ccc(F)cc1)C(=O)O	inactive
N#C/C(=C\c1ccccc1)C(=O)O	inactive
Cc1ccc(/C=C(\C#N)C(=O)O)cc1F	inactive
CCOC(=O)/C(C#N)=C/c1cn(Cc2ccccc2)c2ccccc12	Active
N#C/C(=C\c1cccc(C(F)(F)F)c1Cl)C(=O)O	inactive
N#C/C(=C\c1cn(Cc2cc(F)cc(F)c2)c2cc(F)ccc12)C(=O)O	Active
N#C/C(=C\c1cn(Cc2cc(C(F)(F)F)cc(C(F)(F)F)c2)c2cccc(Br)c12)C(=O)O	Active

Compound	inhibition
CCOC(=O)/C(C#N)=C/c1cn(-c2ccccc2)c2ccccc12	inactive
N#C/C(=C\c1ccccc1F)C(=O)O	inactive
CCOC(=O)C(=Cc1cn(-c2ccccc2)c2ccccc12)C(=O)O (mixture of isomers)	inactive
N#C/C(=C\c1cn(Cc2cc(C(F)(F)F)cc(C(F)(F)F)c2)c2cccc(C(=O)O)c12)C(=O)O	inactive
N#C/C(=C\c1cn(Cc2cc(C(F)(F)F)cc(C(F)(F)F)c2)c2c(F)cccc12)C(=O)O	Active
N#C/C(=C\c1cn(Cc2cc(F)cc(F)c2)c2ccc(F)cc12)C(=O)O	Active
N#C/C(=C\c1ccc(C(F)(F)F)cc1)C(=O)O	inactive
COC(=O)/C(C#N)=C/c1cn(Cc2cc(C(F)(F)F)cc(C(F)(F)F)c2)c2ccccc12	inactive
CC(C)(C)OC(=O)/C(C#N)=C/c1cn(Cc2cc(C(F)(F)F)cc(C(F)(F)F)c2)c2ccccc12	inactive
CCOC(=O)/C(C#N)=C/c1cn(-c2ccccc2OC)c2ccccc12	Active
CCOC(=O)/C(C#N)=C/c1cn(C(=O)Cc2cc(C(F)(F)F)cc(C(F)(F)F)c2)c2ccccc12	inactive
N#C/C(=C\c1cn(Cc2cc(C(F)(F)F)cc(C(F)(F)F)c2)c2ncccc12)C(=O)O	Active
N#C/C(=C\c1cn(Cc2cc(F)cc(F)c2)c2ccccc12)C(=O)O	Active
N#CC(C#N)=Cc1cn(-c2ccccc2)c2ccccc12	inactive
CCOC(=O)/C(C#N)=C/c1cn(Cc2cc(C(F)(F)F)cc(C(F)(F)F)c2)c2ncccc12	Active
N#C/C(=C\c1ccc(F)c(F)c1)C(=O)O	inactive
CCOC(=O)/C(C#N)=C/c1cn(-c2ccc(OC)cc2)c2ccccc12	Active
N#C/C(=C\c1cn(Cc2cc(C(F)(F)F)cc(C(F)(F)F)c2)c2cccc(F)c12)C(=O)O	Active
N#C/C(=C\c1ccc(F)cc1F)C(=O)O	inactive
N#C/C(=C\c1cn(Cc2cc(C(F)(F)F)cc(C(F)(F)F)c2)c2nccc(Br)c12)C(=O)O	Active
CCOC(=O)/C(C#N)=C/c1cn(Cc2ccc(F)cc2)c2ccccc12	Active
